Test results: ChEMBL document CHEMBL5705902, “Role of G Protein-Coupled Receptor Kinases 2 and 3 in μ-Opioid Receptor Desensitization and Internalization” (Mol Pharmacol, 2015)
Active and inactive are the calls of the source. The calls are words filed in the database; no cut-off is given here.

Key:
[1] = molecular target: Mu-type opioid receptor (Rattus norvegicus) (UniProt P33535); test: Inhibition of HA-tagged rat MOPr in HEK293 cells assessed as prevention in DAMGO induced MOPr phosphorylation at Thr376 level at 30 uM preincubated for 30 mins by western blot analysis; assay type: functional, cell-based
Target sequence in this assay (P33535 whole entry, the tested form may be a part): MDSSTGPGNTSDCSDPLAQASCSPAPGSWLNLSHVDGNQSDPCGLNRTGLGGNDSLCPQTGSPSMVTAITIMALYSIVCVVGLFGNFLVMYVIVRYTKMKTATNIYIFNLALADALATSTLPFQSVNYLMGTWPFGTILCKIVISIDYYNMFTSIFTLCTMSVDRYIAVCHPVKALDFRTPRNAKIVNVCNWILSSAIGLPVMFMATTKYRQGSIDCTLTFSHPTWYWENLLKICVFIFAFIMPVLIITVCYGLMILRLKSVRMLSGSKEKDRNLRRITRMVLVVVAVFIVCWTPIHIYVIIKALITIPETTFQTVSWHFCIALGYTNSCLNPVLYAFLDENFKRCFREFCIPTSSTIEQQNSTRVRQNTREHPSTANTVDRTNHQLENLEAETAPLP

[2] = molecular target: Aurora kinase B (Homo sapiens) (UniProt Q96GD4); test: Inhibition of human Aurora B assessed as remaining activity at 1 uM in presence of 32ATP relative to control
Summary of the method: (§1)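 Express screen of 52 purified human kinases run as a radioactive filter-binding assay with 32ATP, at 1 μM inhibitor. ATP was at or below each kinase's calculated Km. Activity is given as percent of the activity without inhibitor. Run in duplicate; mean with S.D.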

[3] = molecular target: Mu-type opioid receptor (Rattus norvegicus) (UniProt P33535); test: Inhibition of MOPr desensitization (unknown origin) assessed as DAMGO induced loss of functional receptor at 30 uM incubated for 15 mins relative to control
[4] = molecular target: Protein kinase C alpha type (Homo sapiens) (UniProt P17252); test: Inhibition of human PKCalpha assessed as remaining activity at 1 uM in presence of 32ATP relative to control
Summary of the method: (§2)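 Express panel of 52 purified human kinases run in vitro. Kinase activity was measured directly by a radioactive filter-binding assay with ³²ATP, at ATP levels at or below each kinase's calculated Km for ATP. The compound was tested at 1 μM. Each assay was run in duplicate, and activity is given as the mean percentage (with S.D.) of activity without inhibitor.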

[5] = molecular target: Mitogen-activated protein kinase kinase kinase 11 (Homo sapiens) (UniProt Q16584); test: Inhibition of human MLK3 assessed as remaining activity at 1 uM in presence of 32ATP relative to control; summary of the method: as §2
[6] = molecular target: Homeodomain-interacting protein kinase 2 (Homo sapiens) (UniProt Q9H2X6); test: Inhibition of human HIPK2 assessed as remaining activity at 1 uM in presence of 32ATP relative to control; summary of the method: as §2
[7] = molecular target: Dual specificity mitogen-activated protein kinase kinase 1 (Homo sapiens) (UniProt Q02750); test: Inhibition of human MKK1 assessed as remaining activity at 1 uM in presence of 32ATP relative to control; summary of the method: as §2
[8] = molecular target: Glycogen synthase kinase-3 beta (Homo sapiens) (UniProt P49841); test: Inhibition of human GSK3b assessed as remaining activity at 1 uM in presence of 32ATP relative to control; summary of the method: as §2
[9] = molecular target: Beta-2 adrenergic receptor (Bos taurus) (UniProt Q28044); test: Inhibition of bovine beta2-adrenoceptor desensitization in HEK293 cell; assay type: cell-based; conditions: dose 3-30 µM
[10] = molecular target: MAP/microtubule affinity-regulating kinase 3 (Homo sapiens) (UniProt P27448); test: Inhibition of human MARK3 assessed as remaining activity at 1 uM in presence of 32ATP relative to control; summary of the method: as §2
[11] = molecular target: Mu-type opioid receptor (Rattus norvegicus) (UniProt P33535); test: Inhibition of HA-tagged rat MOPr in HEK293 cells assessed as DAMGO induced MOPr phosphorylation at Ser375 level at 3 uM preincubated for 30 mins by western blot analysis; assay type: functional, cell-based
Summary of the method: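 Serum-starved HEK 293 cells stably expressing HA-rat MOPr were pretreated with inhibitor for 30 min, then DAMGO 10 μM for 5 min. Receptor was enriched on WGA-agarose overnight at 4°C and blotted for pSer375. Densitometry was done in duplicate and normalized to total HA-MOPr; n = 3.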
Target sequence in this assay (P33535 whole entry, the tested form may be a part): as above

[12] = molecular target: Serine/threonine-protein kinase PAK 4 (Homo sapiens) (UniProt O96013); test: Inhibition of human PAK4 assessed as remaining activity at 1 uM in presence of 32ATP relative to control; summary of the method: as §2
[13] = molecular target: Tyrosine-protein kinase Lck (Homo sapiens) (UniProt P06239); test: Inhibition of human Lck assessed as remaining activity at 1 uM in presence of 32ATP relative to control; summary of the method: as §2
[14] = molecular target: Mu-type opioid receptor (Rattus norvegicus) (UniProt P33535); test: Inhibition of HA-tagged rat MOPr in HEK293 cells assessed as prevention in DAMGO induced MOPr phosphorylation at Thr379 level at 30 uM preincubated for 30 mins by western blot analysis; assay type: functional, cell-based
Target sequence in this assay (P33535 whole entry, the tested form may be a part): as above

[15] = molecular target: Mu-type opioid receptor (Rattus norvegicus) (UniProt P33535); test: Inhibition of MOPr desensitization in wistar rat LC neuron cells assessed as reduction in the Met-Enk induced desensitization at 30 uM incubated for 15 mins before relative to control; assay type: functional, cell-based
Summary of the method: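 Whole-cell patch clamp of GIRK currents in locus coeruleus slices from male Wistar rats (5–8 weeks). Inhibitor was given at least 15 min before and during the agonist, all drugs by superfusion. Percent desensitization was taken over 10 min of opioid agonist application. Met-Enk n = 5, endomorphin-2 n = 6; ANOVA.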
Target sequence in this assay (P33535 whole entry, the tested form may be a part): as above

[16] = molecular target: Mitogen-activated protein kinase kinase kinase 7 (Homo sapiens) (UniProt O43318); test: Inhibition of human TAK1 assessed as remaining activity at 1 uM in presence of 32ATP relative to control; summary of the method: as §2
[17] = organism: Homo sapiens; test: Inhibition of human AMPK assessed as remaining activity at 1 uM in presence of 32ATP relative to control; summary of the method: as §1
[18] = molecular target: cAMP-dependent protein kinase (PKA) (Homo sapiens) (UniProt P22694+P17612+P22612); test: Inhibition of PKA (unknown origin) at 1 uM in presence of 32ATP relative to control; assay type: protein assay; summary of the method: as §1
[19] = molecular target: Proto-oncogene tyrosine-protein kinase Src (Homo sapiens) (UniProt P12931); test: Inhibition of human Src assessed as remaining activity at 1 uM in presence of 32ATP relative to control; summary of the method: as §2
[20] = molecular target: G protein-coupled receptor kinase 5 (Bos taurus) (UniProt P43249); test: Inhibition of C-terminal truncations tagged bovine GRK5 at 125 uM in the presence of ATP
[21] = molecular target: Rho-associated protein kinase 2 (Homo sapiens) (UniProt O75116); test: Inhibition of human ROCK 2 assessed as remaining activity at 1 uM in presence of 32ATP relative to control; summary of the method: as §2
[22] = molecular target: Tyrosine-protein kinase SYK (Homo sapiens) (UniProt P43405); test: Inhibition of human SYK assessed as remaining activity at 1 uM in presence of 32ATP relative to control; summary of the method: as §2
[23] = molecular target: Insulin-like growth factor 1 receptor (Homo sapiens) (UniProt P08069); test: Inhibition of human IGF1R assessed as remaining activity at 1 uM in presence of 32ATP relative to control; summary of the method: as §2
[24] = molecular target: Mu-type opioid receptor (Rattus norvegicus) (UniProt P33535); test: Inhibition of MOPr desensitization in wistar rat LC neuron cells assessed as reduction in the morphine induced desensitization at 30 uM incubated for 15 mins; assay type: functional, cell-based
Target sequence in this assay (P33535 whole entry, the tested form may be a part): as above

[25] = molecular target: Calcium/calmodulin-dependent protein kinase kinase 2 (Homo sapiens) (UniProt Q96RR4); test: Inhibition of human CAMKKb assessed as remaining activity at 1 uM in presence of 32ATP relative to control; summary of the method: as §1
[26] = molecular target: Mitogen-activated protein kinase 14 (Homo sapiens) (UniProt Q16539); test: Inhibition of human p38a MAPK assessed as remaining activity at 1 uM in presence of 32ATP relative to control; summary of the method: as §2
[27] = molecular target: Mu-type opioid receptor (Rattus norvegicus) (UniProt P33535); test: Inhibition of HA-tagged rat MOPr stably expressing in HEK293 cells assessed as increase in DAMGO-induced Elk1 phosphorylation level at 30 uM preincubated for 30 mins by westernblot analysis; assay type: functional, cell-based
Summary of the method: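 HA-MOPr HEK 293 cells were serum-starved 24 h and pretreated with inhibitor (30 μM) for 30 min, then given DAMGO 10 μM for 5 min.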
Target sequence in this assay (P33535 whole entry, the tested form may be a part): as above

Mitogen-activated protein kinase kinase kinase 7 (Homo sapiens), sequence (O43318 whole entry): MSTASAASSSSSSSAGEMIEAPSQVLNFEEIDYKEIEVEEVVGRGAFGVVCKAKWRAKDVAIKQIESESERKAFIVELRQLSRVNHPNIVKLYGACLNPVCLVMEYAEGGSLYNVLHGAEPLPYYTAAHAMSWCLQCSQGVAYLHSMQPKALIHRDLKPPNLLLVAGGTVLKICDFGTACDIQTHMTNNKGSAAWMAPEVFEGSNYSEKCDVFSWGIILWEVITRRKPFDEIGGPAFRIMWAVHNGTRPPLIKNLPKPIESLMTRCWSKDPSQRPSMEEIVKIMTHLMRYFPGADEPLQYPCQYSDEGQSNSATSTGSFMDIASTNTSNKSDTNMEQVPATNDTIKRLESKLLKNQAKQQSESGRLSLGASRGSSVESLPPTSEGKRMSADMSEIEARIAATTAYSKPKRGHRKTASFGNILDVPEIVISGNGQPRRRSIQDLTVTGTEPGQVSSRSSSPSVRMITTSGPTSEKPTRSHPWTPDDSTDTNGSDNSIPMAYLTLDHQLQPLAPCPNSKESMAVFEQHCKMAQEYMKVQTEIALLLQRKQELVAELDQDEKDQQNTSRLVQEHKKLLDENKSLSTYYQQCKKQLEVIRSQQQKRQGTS
Glycogen synthase kinase-3 beta (Homo sapiens), sequence (P49841 whole entry, looked up): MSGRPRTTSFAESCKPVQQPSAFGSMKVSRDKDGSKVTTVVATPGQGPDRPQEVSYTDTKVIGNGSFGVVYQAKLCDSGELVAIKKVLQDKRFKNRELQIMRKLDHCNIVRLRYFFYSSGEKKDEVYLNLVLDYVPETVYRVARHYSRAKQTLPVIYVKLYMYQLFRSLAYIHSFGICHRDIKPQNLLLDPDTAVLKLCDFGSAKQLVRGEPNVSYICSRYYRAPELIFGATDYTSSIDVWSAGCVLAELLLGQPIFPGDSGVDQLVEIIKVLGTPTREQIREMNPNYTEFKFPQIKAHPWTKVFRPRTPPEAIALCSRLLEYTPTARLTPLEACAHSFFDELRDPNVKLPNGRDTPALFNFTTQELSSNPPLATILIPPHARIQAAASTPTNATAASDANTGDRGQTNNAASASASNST
Dual specificity mitogen-activated protein kinase kinase 1 (Homo sapiens), sequence (Q02750 whole entry): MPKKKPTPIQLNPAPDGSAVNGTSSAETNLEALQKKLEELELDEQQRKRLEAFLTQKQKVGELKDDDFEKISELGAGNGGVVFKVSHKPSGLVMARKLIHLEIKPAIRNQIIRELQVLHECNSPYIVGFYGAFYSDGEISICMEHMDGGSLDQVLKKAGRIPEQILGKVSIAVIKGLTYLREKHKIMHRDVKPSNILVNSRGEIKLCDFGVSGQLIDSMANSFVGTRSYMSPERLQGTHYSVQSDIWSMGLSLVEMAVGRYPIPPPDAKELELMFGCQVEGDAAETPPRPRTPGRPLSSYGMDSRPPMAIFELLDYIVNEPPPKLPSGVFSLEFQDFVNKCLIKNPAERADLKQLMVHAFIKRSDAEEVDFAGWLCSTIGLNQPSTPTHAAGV
Mitogen-activated protein kinase 14 (Homo sapiens), sequence (Q16539 whole entry): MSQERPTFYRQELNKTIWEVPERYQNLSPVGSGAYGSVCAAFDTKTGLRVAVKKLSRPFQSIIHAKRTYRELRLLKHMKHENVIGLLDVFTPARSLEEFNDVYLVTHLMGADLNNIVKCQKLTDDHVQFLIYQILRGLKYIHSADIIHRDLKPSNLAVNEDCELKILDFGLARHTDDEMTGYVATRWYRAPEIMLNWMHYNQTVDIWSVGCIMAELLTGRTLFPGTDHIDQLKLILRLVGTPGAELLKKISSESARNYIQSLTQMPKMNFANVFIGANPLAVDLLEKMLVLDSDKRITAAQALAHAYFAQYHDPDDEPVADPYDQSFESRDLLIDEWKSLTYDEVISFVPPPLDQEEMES
Serine/threonine-protein kinase PAK 4 (Homo sapiens), sequence (O96013 whole entry, looked up): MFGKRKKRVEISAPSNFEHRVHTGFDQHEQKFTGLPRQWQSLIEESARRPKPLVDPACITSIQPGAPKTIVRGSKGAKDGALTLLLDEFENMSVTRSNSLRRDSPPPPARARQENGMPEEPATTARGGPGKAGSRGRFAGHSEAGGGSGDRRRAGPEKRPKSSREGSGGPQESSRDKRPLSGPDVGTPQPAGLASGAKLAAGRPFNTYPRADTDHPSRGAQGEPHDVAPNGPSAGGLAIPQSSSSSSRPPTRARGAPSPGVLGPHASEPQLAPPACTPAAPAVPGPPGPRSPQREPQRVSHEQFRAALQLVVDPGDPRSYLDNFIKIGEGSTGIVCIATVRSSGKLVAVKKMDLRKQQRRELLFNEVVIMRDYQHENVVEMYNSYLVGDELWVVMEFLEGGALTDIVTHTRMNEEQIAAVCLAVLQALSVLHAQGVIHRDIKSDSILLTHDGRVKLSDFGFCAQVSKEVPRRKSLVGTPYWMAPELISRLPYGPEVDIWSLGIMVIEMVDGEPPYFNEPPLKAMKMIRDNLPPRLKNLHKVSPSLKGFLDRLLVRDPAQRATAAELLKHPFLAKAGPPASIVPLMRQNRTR
Calcium/calmodulin-dependent protein kinase kinase 2 (Homo sapiens), sequence (Q96RR4 2-588 limits assumed): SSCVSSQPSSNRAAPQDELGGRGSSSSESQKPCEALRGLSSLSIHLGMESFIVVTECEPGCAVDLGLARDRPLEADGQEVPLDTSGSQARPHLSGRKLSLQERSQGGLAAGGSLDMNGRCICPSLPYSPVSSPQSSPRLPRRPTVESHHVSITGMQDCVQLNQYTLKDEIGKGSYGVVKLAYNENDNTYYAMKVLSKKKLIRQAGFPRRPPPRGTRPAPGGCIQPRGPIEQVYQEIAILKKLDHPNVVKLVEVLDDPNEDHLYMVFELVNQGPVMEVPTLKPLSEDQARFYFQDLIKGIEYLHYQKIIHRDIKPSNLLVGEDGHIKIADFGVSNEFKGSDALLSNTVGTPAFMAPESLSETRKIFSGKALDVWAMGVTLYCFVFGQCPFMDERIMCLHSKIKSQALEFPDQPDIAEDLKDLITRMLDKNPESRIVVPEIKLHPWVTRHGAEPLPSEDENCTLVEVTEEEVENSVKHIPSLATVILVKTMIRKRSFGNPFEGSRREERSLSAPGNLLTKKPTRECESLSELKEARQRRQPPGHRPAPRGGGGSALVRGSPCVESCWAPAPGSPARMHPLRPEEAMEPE
Homeodomain-interacting protein kinase 2 (Homo sapiens), sequence (Q9H2X6 whole entry, looked up): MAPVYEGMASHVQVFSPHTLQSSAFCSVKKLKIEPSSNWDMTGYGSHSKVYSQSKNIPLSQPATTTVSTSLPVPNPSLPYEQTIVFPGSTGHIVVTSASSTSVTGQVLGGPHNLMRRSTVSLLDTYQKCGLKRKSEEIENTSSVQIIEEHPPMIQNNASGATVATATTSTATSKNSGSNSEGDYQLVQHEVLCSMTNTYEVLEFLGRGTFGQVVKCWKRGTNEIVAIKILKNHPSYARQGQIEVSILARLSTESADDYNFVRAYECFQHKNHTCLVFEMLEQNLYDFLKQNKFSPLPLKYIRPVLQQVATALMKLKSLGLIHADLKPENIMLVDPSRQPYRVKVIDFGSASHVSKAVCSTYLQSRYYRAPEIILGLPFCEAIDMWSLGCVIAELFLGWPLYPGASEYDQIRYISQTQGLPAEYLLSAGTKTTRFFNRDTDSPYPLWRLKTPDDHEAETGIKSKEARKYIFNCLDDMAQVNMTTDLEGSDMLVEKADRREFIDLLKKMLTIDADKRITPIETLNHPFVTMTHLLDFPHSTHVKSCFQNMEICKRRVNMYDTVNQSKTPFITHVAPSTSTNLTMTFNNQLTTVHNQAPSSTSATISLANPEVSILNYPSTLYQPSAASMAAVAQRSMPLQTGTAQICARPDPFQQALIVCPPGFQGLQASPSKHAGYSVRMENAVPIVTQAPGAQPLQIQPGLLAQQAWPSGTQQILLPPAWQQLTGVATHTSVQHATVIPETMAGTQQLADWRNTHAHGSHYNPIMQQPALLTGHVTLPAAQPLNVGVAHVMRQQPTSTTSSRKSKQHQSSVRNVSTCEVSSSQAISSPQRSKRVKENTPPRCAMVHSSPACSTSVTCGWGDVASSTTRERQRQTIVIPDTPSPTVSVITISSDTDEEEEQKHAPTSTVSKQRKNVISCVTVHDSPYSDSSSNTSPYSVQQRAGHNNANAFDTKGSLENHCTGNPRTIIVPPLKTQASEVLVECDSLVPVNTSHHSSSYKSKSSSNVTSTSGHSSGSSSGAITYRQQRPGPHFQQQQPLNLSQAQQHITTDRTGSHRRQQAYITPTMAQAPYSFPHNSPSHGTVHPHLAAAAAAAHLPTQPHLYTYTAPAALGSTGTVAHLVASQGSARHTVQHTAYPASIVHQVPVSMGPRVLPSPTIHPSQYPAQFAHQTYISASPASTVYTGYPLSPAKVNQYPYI

Cn1c(CNc2cccc(C(=O)NCc3ccccc3C(F)(F)F)c2)nnc1-c1ccncc1
inhibition [1]: Active
Activity [2]: 92%
inhibition [3]: 59%
Activity [4]: 96%
Activity [5]: 86%
Activity [6]: 103%
Activity [7]: 88%
Activity [8]: 85%
inhibition [9]: Dose-Dependent Effect
Activity [10]: 92%
inhibition [11]: Active
Activity [12]: 101%
Activity [13]: 94%
inhibition [14]: Active
desensitization [15]: 15%
Activity [16]: 113%
Activity [17]: 82%
inhibition [18]: < 20%
Activity [19]: 104%
inhibition [20]: inactive
Activity [21]: 53%
Activity [22]: 103%
Activity [23]: 103%
inhibition [24]: Active
Activity [25]: 69%
Activity [26]: 101%
inhibition [27]: inactive
